Experimental findings from ChEMBL document CHEMBL5252539, “In vitro biological evaluation of new antimycobacterial salicylanilide-tuftsin conjugates” (Eur J Med Chem, 2017) are described below.

Series [1] has as its system Mycobacterium tuberculosis. Kind of series: Antimycobacterial activity against Mycobacterium tuberculosis H37Rv ATCC 27294 assessed as reduction in bacterial growth after 28 days by serial dilution method. It counts as functional. The conditions noted are these: H37Rv ATCC 27294, 672 h, time 28 day. In a few lines: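 Broth MIC in Sula semisynthetic medium, pH 6.5; 4-week incubation, with 21-day values […] where indicated. Drug-free inoculated bacteria served as growth control. MIC also expressed as drug content (µg/mL) = MIC (µM) × average SAL molar mass × number of SAL per conjugate / 1000.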

A short description of series [2]: Selectivity index, ratio of IC50 for cytostatic activity against human HepG2 cells to MIC for antimycobacterial activity against Mycobacterium tuberculosis H37Rv ATCC 27294. It counts as toxicity, cell-based. The conditions noted are these: read-out: Selectivity Index. In a few lines:
(§1)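 MTT assay on MonoMac6 or HepG2 cells after 24 h exposure, top concentration 200 µM. SI = IC50 (µM)/MIC (µM) against H37Rv from the 4-week Sula medium assay.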

For series [3], the system named is HepG2. Kind of series: Cytostatic activity against human HepG2 cells assessed as reduction in cell viability incubated for 24 hrs by MTT assay. In kind it is functional, cell-based. The conditions noted are these: HepG2, 24 h. In short, it runs like this:
(§2)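 MTT viability assay after 24 h exposure of MonoMac6 human monocytic cells or HepG2 human hepatocellular carcinoma cells. Top concentration 200 μM. IC50 taken from dose-response curves as the concentration reducing viability to 50% of maximal.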
A general note: Formazan colour is commonly taken as a measure of viable cells.

Series [4] deals with Mycobacteroides abscessus. Kind of series: Antimycobacterial activity against Mycobacterium abscessus ATCC 19977 assessed as reduction in bacterial growth after 7 days by serial dilution method. In kind it is functional. The conditions noted are these: ATCC 19977, 168 h, time 7 day. In short, it runs like this:
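MIC determined in Sula semisynthetic medium, pH 6.5, 1 week incubation. Growth inhibition confirmed by plating on Löwenstein-Jensen solid medium and counting CFU. Bacteria inoculated without drug served as growth control.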

Series [5] is described as follows: Selectivity index, ratio of IC50 for cytostatic activity against human MONO-MAC-6 cells to MIC for antimycobacterial activity against Mycobacterium tuberculosis H37Rv ATCC 27294. As to conditions: read-out: Selectivity Index. In kind it is toxicity, cell-based. In a few lines:
as §1

Series [6] relates to MONO-MAC-6. Description: Cytostatic activity against human MONO-MAC-6 cells assessed as reduction in cell viability incubated for 24 hrs by MTT assay. It counts as functional, cell-based. As to conditions: MONO-MAC-6, 24 h. In a few lines: as §2

In brackets after ≈: the same amount, converted by molar mass.

The term MIC denotes the lowest concentration that inhibits growth of the organism. In general, IC50 refers to the concentration that inhibits the measured activity by half. As to `O=C(Nc1ccc(Cl)c(Cl)c1)c1cc(Cl)ccc1O`, the MIC came out at 1.6 µM (≈ 0.507 µg/mL) in series [1] and 3.2 µM (≈ 1.01 µg/mL) in series [4]. Further, the selectivity ratio stood at 1.5 in series [2] and 2.4 in series [5]. For the same compound, the values for the IC50 in series [3] and in series [6] were 2.4 µM and 3.8 µM, respectively.
For the compound `O=C(Nc1ccc(C(F)(F)F)cc1)c1cc(Cl)ccc1O`, the MIC in series [1] was found to be 1.6 µM (≈ 0.505 µg/mL); in series [4], 3.2 µM (≈ 1.01 µg/mL). In addition, the IC50 turned out to be 5.8 µM in series [3] and 2.2 µM in series [6].
Take `O=C(Nc1ccc(C(F)(F)F)cc1)c1cc(Br)ccc1O`: the MIC in series [1] came to 1.4 µM (≈ 0.504 µg/mL); in series [4] it was 13.9 µM (≈ 5.01 µg/mL). For the same compound, the selectivity ratio in series [2] amounted to 3.9; in series [5] it was 1.4. Moreover, the figures for the IC50 in series [3] and in series [6] were 5.5 µM and 2 µM, respectively.
Turning to `O=C(Nc1ccc(Cl)c(Cl)c1)c1cc(Br)ccc1O`, the MIC in series [1] amounted to 1.4 µM (≈ 0.505 µg/mL); in series [4], 7 µM (≈ 2.53 µg/mL). The values for the selectivity ratio in series [2] and in series [5] were 2.9 and 1, respectively. Further, the IC50 in series [3] worked out at 4.1 µM; in series [6], 1.4 µM.
In the case of `C/C(=N\OCC(=O)NCC(=O)N[C@@H](Cc1ccccc1)C(=O)N[C@@H](CC(C)C)C(=O)NCC(=O)N[C@H](C(=O)N[C@@H](CCCCN)C(=O)N1CCC[C@H]1C(=O)N1CCC[C@H]1C(=O)N[C@@H](CCCNC(=N)N)C(=O)O)[C@@H](C)O)c1ccc(NC(=O)c2cc(Br)ccc2O)cc1` [listing 1 of 2 here], the selectivity ratio is 5.3 in series [2] and above 6.8 in series [5]. The IC50 is 156 µM in series [3] and above 200 µM in series [6].
For `C/C(=N\OCC(=O)NCC(=O)N[C@@H](Cc1ccccc1)C(=O)N[C@@H](CC(C)C)C(=O)NCC(=O)N[C@H](C(=O)N[C@@H](CCCCN)C(=O)N1CCC[C@H]1C(=O)N1CCC[C@H]1C(=O)N[C@@H](CCCNC(=N)N)C(=O)O)[C@@H](C)O)c1ccc(NC(=O)c2cc(Br)ccc2O)cc1` [listing 2 of 2 here], the MIC in series [1] was found to be 29.4 µM (≈ 40 µg/mL); in series [4] it was 147 µM (≈ 200 µg/mL).
With `C/C(=N\OCC(=O)N[C@H](C(=O)N[C@@H](CCCCN)C(=O)N1CCC[C@H]1C(=O)N1CCC[C@H]1C(=O)N[C@@H](CCCNC(=N)N)C(=O)O)[C@@H](C)O)c1ccc(NC(=O)c2cc(Br)ccc2O)cc1`, the MIC turned out to be 20.3 µM (≈ 20 µg/mL) in series [1] and 203 µM (≈ 200 µg/mL) in series [4].
Take `C/C(=N\OCC(=O)NCC(=O)N[C@@H](Cc1ccccc1)C(=O)N[C@@H](CC(C)C)C(=O)NCC(=O)N[C@H](C(=O)N[C@@H](CCCCN)C(=O)N1CCC[C@H]1C(=O)N[C@@H](CCCCN)C(=O)NCC(=O)N[C@H](C(=O)N[C@@H](CCCCN)C(=O)N1CCC[C@H]1C(=O)N[C@@H](CCCCN)C(=O)NCC(=O)N[C@H](C(=O)N[C@@H](CCCCN)C(=O)N1CCC[C@H]1C(=O)N[C@@H](CCCCN)C(=O)NCC(=O)N[C@H](C(=O)N[C@@H](CCCCN)C(=O)N1CCC[C@H]1C(=O)N[C@@H](CCCCN)C(=O)NCC(N)=O)[C@@H](C)O)[C@@H](C)O)[C@@H](C)O)[C@@H](C)O)c1ccc(NC(=O)c2cc(Br)ccc2O)cc1`: the MIC was 142 µM (≈ 400 µg/mL) in series [1] and 70.7 µM (≈ 200 µg/mL) in series [4].
`C/C(=N\OCC(=O)NCC(=O)N[C@@H](Cc1ccccc1)C(=O)N[C@@H](CC(C)C)C(=O)NCC(=O)N[C@H](C(=O)N[C@@H](CCCCN)C(=O)N1CCC[C@H]1C(=O)N[C@@H](CCCNC(=N)N)C(=O)O)[C@@H](C)O)c1ccc(NC(=O)c2cc(Br)ccc2O)cc1` [listing 1 of 2 here]: the selectivity ratio in series [2] was 3.6; in series [5] it was above 6.3. In addition, the figures for the IC50 in series [3] and in series [6] were 113 µM and above 200 µM, respectively.
Regarding `C/C(=N\OCC(=O)NCC(=O)N[C@@H](Cc1ccccc1)C(=O)N[C@@H](CC(C)C)C(=O)NCC(=O)N[C@H](C(=O)N[C@@H](CCCCN)C(=O)N1CCC[C@H]1C(=O)N[C@@H](CCCNC(=N)N)C(=O)O)[C@@H](C)O)c1ccc(NC(=O)c2cc(Br)ccc2O)cc1` [listing 2 of 2 here], the MIC in series [1] stood at 31.6 µM (≈ 40 µg/mL); in series [4], 158 µM (≈ 200 µg/mL).
In the case of `CCCCCCCCCC(=O)O` [DECANOIC ACID], the IC50 in series [6] was above 200 µM.
As to `CCCCCCCCCCCCCCCC(=O)O` [PALMITIC ACID], in series [6], the IC50 stood at 178 µM.
